The term IC50 denotes the point on the concentration scale where inhibition reaches its midpoint. By inhibition is commonly meant the relative decrease from the control value, in per cent. Usually pIC50 stands for the negative decadic logarithm of the IC50, by convention in mol/L. A word on the half-life: it is how long it takes for the measured level to halve. A word on the pA2: it is the negative logarithm of the molar antagonist concentration that doubles the agonist concentration needed for the same response.

The structures appear in SMILES notation. Calls of active or inactive are those of the source. The calls are words filed in the database; no cut-off is given here.

The values below come from ChEMBL document CHEMBL1156633, “Discovery of novel and long acting muscarinic acetylcholine receptor antagonists” (J Med Chem, 2008).

Data set [1] has as its target Muscarinic acetylcholine receptor M1 and M3 (Homo sapiens) (UniProt P20309+P11229). As to the kind of experiment: Selectivity for human muscarinic acetylcholine M3 receptor over human muscarinic acetylcholine M1 receptor. In short, it runs like this:
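Ratio of M1 to M3 potency from FLIPR functional assays measuring inhibition of acetylcholine-induced intracellular Ca²⁺ mobilization. The M3 assay used CHO cells stably expressing human recombinant M3 receptor; the M1 assay is described only as a FLIPR assay. pIC50 values are the mean of at least two determinations.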

Data set [2] addresses T1, Muscarinic acetylcholine receptor M3 (Homo sapiens, UniProt P20309). The experiment in a line: Antagonist activity at human muscarinic acetylcholine M3 receptor expressed in CHO cells assessed as inhibition of acetylcholine-induced calcium mobilization by FLIPR assay. The data set is classed as functional, cell-based. The method, boiled down:
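Readout: inhibition of acetylcholine-mediated intracellular Ca2+ mobilization in CHO cells stably expressing human recombinant M3 receptor, reported as pIC50. Values are the mean of at least two determinations, standard deviation below 0.3 unless otherwise noted.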
(In general: Calcium assays in cells follow changes in intracellular calcium, usually with a dye or a luminescent sensor.)

In data set [3] the target is T2, Muscarinic acetylcholine receptor M2 (Homo sapiens, UniProt P08172).
T2 sequence (P08172 whole entry): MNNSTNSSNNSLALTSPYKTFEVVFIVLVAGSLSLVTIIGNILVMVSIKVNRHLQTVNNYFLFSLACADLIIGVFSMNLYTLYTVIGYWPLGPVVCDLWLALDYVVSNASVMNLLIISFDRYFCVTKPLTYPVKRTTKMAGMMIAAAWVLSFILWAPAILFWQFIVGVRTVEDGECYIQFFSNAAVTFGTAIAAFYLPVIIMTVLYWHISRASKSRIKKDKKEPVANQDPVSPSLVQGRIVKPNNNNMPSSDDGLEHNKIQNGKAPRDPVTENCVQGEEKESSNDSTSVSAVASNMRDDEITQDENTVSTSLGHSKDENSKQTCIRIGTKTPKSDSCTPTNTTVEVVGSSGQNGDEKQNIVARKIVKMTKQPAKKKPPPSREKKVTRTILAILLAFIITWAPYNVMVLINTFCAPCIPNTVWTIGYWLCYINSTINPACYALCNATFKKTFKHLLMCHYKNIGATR
As to the kind of experiment: Antagonist activity at human muscarinic acetylcholine M2 receptor expressed in CHO cells coexpressed with Gqi5 assessed as inhibition of acetylcholine-induced calcium mobilization by FLIPR assay. The data set is classed as functional, cell-based. In short, it runs like this: (§1)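 Readout: inhibition of acetylcholine-mediated intracellular Ca2+ mobilization in CHO cells expressing the human receptor subtype, reported as pIC50. Values are the mean of at least two determinations, standard deviation below 0.3 unless otherwise noted.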

Data set [4] concerns the target T3, Muscarinic acetylcholine receptor M1 (Homo sapiens, UniProt P11229).
T3 sequence (P11229 whole entry): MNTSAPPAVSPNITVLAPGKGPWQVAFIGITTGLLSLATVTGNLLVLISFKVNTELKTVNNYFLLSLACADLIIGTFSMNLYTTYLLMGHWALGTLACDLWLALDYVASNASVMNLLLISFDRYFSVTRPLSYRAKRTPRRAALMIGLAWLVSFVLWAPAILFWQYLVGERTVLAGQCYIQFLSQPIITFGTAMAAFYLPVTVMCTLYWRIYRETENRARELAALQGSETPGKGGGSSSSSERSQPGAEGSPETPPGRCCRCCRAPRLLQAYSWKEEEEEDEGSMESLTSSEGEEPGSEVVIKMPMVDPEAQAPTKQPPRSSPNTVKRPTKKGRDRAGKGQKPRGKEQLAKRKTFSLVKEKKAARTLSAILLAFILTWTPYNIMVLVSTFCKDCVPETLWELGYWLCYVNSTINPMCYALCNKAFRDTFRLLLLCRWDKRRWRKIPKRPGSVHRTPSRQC
As to the kind of experiment: Antagonist activity at human muscarinic acetylcholine M1 receptor expressed in CHO cells assessed as inhibition of acetylcholine-induced calcium mobilization by FLIPR assay. The data set is classed as functional, cell-based. In short, it runs like this:
as §1

The target in data set [5] is T3, Muscarinic acetylcholine receptor M1. The experiment in a line: Antagonist activity at human muscarinic acetylcholine M1 receptor expressed in CHO cells assessed as inhibition of acetylcholine-induced calcium mobilization by single concentration kinetic FLIPR assay. The data set is classed as functional, cell-based. The settings on record: read-out: pA2 (converted). The method, boiled down: (§2)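 CHO cells stably expressing the human recombinant muscarinic receptor subtype, in a fluorometric imaging plate reader (FLIPR) assay. Read-out is inhibition of acetylcholine-mediated intracellular Ca2+ mobilization. Results are the mean of at least two determinations.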

Data set [6] addresses T1, Muscarinic acetylcholine receptor M3. The experiment in a line: Antagonist activity at human muscarinic acetylcholine M3 receptor expressed in CHO cells assessed as inhibition of acetylcholine-induced calcium mobilization by single concentration kinetic FLIPR assay. It counts as functional, cell-based. The settings on record: read-out: pA2 (converted). The method, boiled down:
as §2

The subject of data set [7] is Cavia porcellus. As to the kind of experiment: Inhibition of acetylcholine-induced bronchoconstriction in conscious Dunkin-Hartley guinea pig assessed as enhanced pause at 2.5 ug, intratracheally administered as single dose after 4 hrs.
Data set [8] addresses T4, Substance-K receptor (Homo sapiens) (UniProt P21452).
T4 sequence (whole entry): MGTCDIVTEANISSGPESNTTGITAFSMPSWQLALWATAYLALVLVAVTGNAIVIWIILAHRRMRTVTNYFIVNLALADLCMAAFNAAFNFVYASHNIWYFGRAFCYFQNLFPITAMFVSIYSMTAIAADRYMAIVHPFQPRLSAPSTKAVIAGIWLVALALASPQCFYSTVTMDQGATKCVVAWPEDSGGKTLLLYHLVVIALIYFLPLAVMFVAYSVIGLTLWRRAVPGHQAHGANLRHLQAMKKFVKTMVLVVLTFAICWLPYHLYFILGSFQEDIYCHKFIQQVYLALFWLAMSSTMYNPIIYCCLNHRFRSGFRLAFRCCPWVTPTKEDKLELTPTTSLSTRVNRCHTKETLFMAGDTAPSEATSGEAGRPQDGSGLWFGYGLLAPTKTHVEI
The experiment in a line: Inhibition of NK2 receptor at 1 uM.

Data set [9] deals with Cavia porcellus. As to the kind of experiment: Inhibition of acetylcholine-induced bronchoconstriction in conscious Dunkin-Hartley guinea pig assessed as enhanced pause at 2.5 ug, intratracheally administered as single dose after 24 hrs.
Data set [10] deals with T2, Muscarinic acetylcholine receptor M2. The experiment in a line: Antagonist activity at human muscarinic acetylcholine M2 receptor expressed in CHO cells coexpressed with Gqi5 assessed as inhibition of acetylcholine-induced calcium mobilization by single concentration kinetic FLIPR assay. It counts as functional, cell-based. Conditions: read-out: pA2 (converted). The method, boiled down: as §2

For a further data set, the target named is Cytochrome P450 2D6 (Homo sapiens, UniProt P10635). The experiment in a line: Inhibition of CYP2D6. It counts as ADME.
Data set [11] relates to Mus musculus. As to the kind of experiment: Inhibition of methacholine-induced bronchoconstriction in conscious BALB/c mouse at 5 ug, intranasally administered as single dose after 48 hrs. It counts as functional. On the set-up: scale not given: the % may be the effect or the level left. The method, boiled down: (§3)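 Conscious mice given a single intranasal dose of 5 µg/animal, then challenged with methacholine to induce bronchoconstriction. Inhibition of bronchoconstriction was assessed at set times after dosing.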

For a further data set, the target named is Cytochrome P450 2C9 (Homo sapiens, UniProt P11712). The experiment in a line: Inhibition of CYP2C9. It counts as ADME.
Data set [12] has as its system Mus musculus. As to the kind of experiment: Inhibition of methacholine-induced bronchoconstriction in conscious BALB/c mouse at 5 ug, intranasally administered as single dose after 24 hrs. The data set is classed as functional. Further details: scale not given: the % may be the effect or the level left. The method, boiled down: as §3
Data set [13] is described as follows: Permeability across artificial membrane. The data set is classed as ADME. The settings on record: PAMPA; read-out: permeability. On the technique in general: The PAMPA barrier holds no transporters, so it reflects passive diffusion.
The nature of data set [14]: Antagonist activity at alpha3 nicotinic acetylcholine receptor. The data set is classed as functional.
Data set [15] in a line: Volume of distribution at steady state in Sprague-Dawley rat at 2.2 mg/kg, iv and 4.8 mg/kg, po. The data set is classed as ADME, organism-based. The settings on record: in vivo, read-out: Vdss.
The nature of data set [16]: Half life in Sprague-Dawley rat at 2.2 mg/kg, iv and 4.8 mg/kg, po. It counts as ADME, organism-based. The settings on record: in vivo.
Data set [17] in a line: Antagonist activity at alpha1 nicotinic acetylcholine receptor. It counts as functional.
The target in a further data set is Cytochrome P450 2C19 (Homo sapiens, UniProt P33261). The experiment in a line: Inhibition of CYP2C19. It counts as ADME.
Data set [18] concerns Mus musculus. As to the kind of experiment: Inhibition of methacholine-induced bronchoconstriction in conscious BALB/c mouse at 5 ug, intranasally administered as single dose after 5 hrs 15 mins. It counts as functional, organism-based. In short, it runs like this:
as §3

Data set [19] is described as follows: Clearance in Sprague-Dawley rat at 2.2 mg/kg, iv and 4.8 mg/kg, po. The data set is classed as ADME, organism-based. The settings on record: in vivo.
The target of data set [20] is Muscarinic acetylcholine receptor M3 (Homo sapiens). As to the kind of experiment: Selectivity for human muscarinic acetylcholine M3 receptor over human muscarinic acetylcholine M2 receptor.

T1 sequence (P20309 whole entry): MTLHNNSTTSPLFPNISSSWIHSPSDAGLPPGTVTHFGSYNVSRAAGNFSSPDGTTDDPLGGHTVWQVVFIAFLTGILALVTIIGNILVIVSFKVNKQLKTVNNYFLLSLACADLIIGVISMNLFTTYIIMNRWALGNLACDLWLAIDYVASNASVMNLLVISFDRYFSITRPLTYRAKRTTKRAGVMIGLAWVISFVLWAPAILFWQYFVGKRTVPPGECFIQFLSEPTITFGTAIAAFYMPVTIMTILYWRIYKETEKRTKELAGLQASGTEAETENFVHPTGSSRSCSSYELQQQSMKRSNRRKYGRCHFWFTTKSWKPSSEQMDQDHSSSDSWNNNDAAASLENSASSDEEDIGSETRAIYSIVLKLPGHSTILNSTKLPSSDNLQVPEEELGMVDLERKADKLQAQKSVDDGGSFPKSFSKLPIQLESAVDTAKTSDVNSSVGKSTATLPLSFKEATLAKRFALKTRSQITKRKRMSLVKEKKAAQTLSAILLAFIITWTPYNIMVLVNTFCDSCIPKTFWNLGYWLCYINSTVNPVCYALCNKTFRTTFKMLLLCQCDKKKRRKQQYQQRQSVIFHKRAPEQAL
Muscarinic acetylcholine receptor M1 and M3 (Homo sapiens), sequence (P20309 whole entry, looked up, one chain of several): as the sequence (P20309 whole entry) above
Cytochrome P450 2D6, sequence (P10635 whole entry): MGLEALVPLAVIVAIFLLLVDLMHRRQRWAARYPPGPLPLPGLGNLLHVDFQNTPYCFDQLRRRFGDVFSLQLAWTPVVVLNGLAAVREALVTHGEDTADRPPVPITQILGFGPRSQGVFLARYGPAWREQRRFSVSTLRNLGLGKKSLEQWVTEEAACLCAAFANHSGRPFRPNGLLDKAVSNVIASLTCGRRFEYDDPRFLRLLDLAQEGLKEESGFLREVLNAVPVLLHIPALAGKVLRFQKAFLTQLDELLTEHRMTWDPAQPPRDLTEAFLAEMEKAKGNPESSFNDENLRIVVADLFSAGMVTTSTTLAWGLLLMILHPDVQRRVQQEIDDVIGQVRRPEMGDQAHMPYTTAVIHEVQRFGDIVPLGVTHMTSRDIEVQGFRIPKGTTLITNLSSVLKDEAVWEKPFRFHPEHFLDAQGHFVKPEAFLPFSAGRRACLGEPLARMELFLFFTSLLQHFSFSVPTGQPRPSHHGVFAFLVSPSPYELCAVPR
Cytochrome P450 2C19, sequence (P33261 whole entry): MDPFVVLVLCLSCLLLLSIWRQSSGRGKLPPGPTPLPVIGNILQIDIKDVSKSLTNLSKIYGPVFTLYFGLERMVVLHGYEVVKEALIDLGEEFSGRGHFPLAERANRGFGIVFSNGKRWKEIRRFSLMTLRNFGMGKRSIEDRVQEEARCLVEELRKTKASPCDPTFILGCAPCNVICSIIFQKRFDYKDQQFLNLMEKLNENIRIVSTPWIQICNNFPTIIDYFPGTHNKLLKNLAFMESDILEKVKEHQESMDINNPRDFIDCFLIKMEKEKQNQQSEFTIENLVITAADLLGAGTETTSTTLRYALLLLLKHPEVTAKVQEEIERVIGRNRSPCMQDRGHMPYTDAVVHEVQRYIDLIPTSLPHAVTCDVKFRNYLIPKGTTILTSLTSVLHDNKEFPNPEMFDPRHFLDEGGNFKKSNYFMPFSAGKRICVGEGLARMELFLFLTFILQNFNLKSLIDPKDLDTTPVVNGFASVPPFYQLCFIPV
Cytochrome P450 2C9, sequence (P11712 whole entry): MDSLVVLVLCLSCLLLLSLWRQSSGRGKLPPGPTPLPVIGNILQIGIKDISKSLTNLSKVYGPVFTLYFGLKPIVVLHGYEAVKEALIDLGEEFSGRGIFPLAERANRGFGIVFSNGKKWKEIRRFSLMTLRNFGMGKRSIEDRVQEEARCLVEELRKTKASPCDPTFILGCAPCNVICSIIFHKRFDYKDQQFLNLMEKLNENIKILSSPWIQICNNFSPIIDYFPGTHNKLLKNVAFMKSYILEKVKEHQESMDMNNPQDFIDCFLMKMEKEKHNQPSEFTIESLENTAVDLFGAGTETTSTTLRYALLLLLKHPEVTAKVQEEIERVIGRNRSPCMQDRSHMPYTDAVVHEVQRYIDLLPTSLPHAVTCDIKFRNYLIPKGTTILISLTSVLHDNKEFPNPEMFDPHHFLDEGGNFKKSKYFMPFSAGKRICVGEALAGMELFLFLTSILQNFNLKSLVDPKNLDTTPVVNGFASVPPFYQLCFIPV

As for `CCOC(=O)c1ccc(NC(=O)N[C@@H](Cc2ccc(O)cc2)C(=O)NC2CCN(Cc3ccc(O)cc3)C2)cc1` (stereo not given in full), in data set [1], the Selectivity ratio worked out at 100. For the same compound, the IC50 in data set [2] is 0.02 µM; in [3] it was 0.158 µM; in data set [4], 2 µM.
On to `Cc1cn2cc(CNC(=O)[C@H](Cc3ccc(O)cc3)NC(=O)Nc3ccc(C(=O)OC4CCCCC4)s3)[n+](Cc3ccc4ccccc4c3)c2s1.[I-]`, for which, in [1], the Selectivity ratio came out at 25. The values for the Kb in [5], in [6] and in [10] were 0.000316 µM, 12.6 pM and 0.0002 µM, respectively. Also, the “inhibition (INH)” value was 93% with Cavia porcellus [7] and 88% in the data set on Cavia porcellus [9]. In data set [8], this compound registered an inhibition of 74%.
Turning to `CC(C)OC(=O)c1ccc(NC(=O)N[C@@H](Cc2ccc(O)cc2)C(=O)N[C@H]2CCC[N+](C)(Cc3cccc(O)c3)C2)cc1.[I-]` (stereo not given in full), the half-maximal inhibitory concentration (IC50) is 3.98 µM against Cytochrome P450 2D6, more than 10 µM against Cytochrome P450 2C9 and more than 10 µM against Cytochrome P450 2C19. For the same compound, the Activity is more than 30% with Mus musculus [11] and more than 80% in the data set on Mus musculus [12]. In addition, the Papp in [13] was less than 0.3 ×10⁻⁶ cm/s. For the same compound, the negative-log IC50 (pIC50) in data set [14] and in [17] was 6.1 in each case. For the same compound, the Vd in data set [15] amounted to 0.55 L/kg. Besides, in [16], the half-life was 1.1 h. Moreover, the Kb in data set [10] was 0.001 µM. Further, the outcome in the data set on Mus musculus [18] was Active. The compound further showed a clearance in data set [19] of 15 mL/min/kg.
Turning to `CCOC(=O)c1ccc(NC(=O)N[C@@H](Cc2ccc(O)cc2)C(=O)N[C@@H]2CCN(Cc3ccc(O)cc3)C2)cc1`, the results for the IC50 in [2], in data set [3] and in data set [4] were 1.58 µM, 1.58 µM and 3.98 µM, respectively.
With `CCOC(=O)c1ccc(NC(=O)N[C@@H](Cc2ccc(O)cc2)C(=O)N[C@H]2CCN(Cc3ccc(O)cc3)C2)cc1`, the Selectivity ratio in [1] stood at 80. The 50% inhibitory concentration (IC50) in [2] is 0.0158 µM; in [3] it was 0.126 µM; in [4], 1 µM.
Turning to `CCOC(=O)c1ccc(NC(=O)N[C@H](Cc2ccc(O)cc2)C(=O)N[C@H]2CCN(Cc3ccc(O)cc3)C2)cc1`, the figures for the IC50 in data set [2], in data set [3] and in data set [4] were 3.16 µM, 5.01 µM and 12.6 µM, respectively.
The like results for `CCOC(=O)c1ccc(NC(=O)N[C@H](Cc2ccc(O)cc2)C(=O)N[C@@H]2CCN(Cc3ccc(O)cc3)C2)cc1` were, in that order, 20 µM, 20 µM and 20 µM.
As for `Cc1cn2cc(CNC(=O)[C@H](Cc3ccc(O)cc3)NC(=O)Nc3ccc(C(=O)OC(C)C)cc3)[n+](Cc3ccc4ccccc4c3)c2s1.O=C([O-])C(F)(F)F`, the Selectivity ratio in [1] came out at 30. The results for the Kb in [5], in data set [6] and in [10] were 0.000794 µM, 25.1 pM and 0.00158 µM, respectively. Moreover, the Activity was more than 60% with Mus musculus [11] and more than 80% in the data set with Mus musculus [12]. In data set [20], this compound registered a pA2 of 10.6. The outcome in the data set on Mus musculus [18] was Active.
